Each compound was assayed against Human immunodeficiency virus type 1 reverse transcriptase (Human immunodeficiency virus 1, UniProt Q72547) (assay: Inhibition of HIV1 reverse transcriptase after 1 hr by ELISA).
How it was run: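 Commercial colorimetric RT kit; template/primer complex, biotin- and DIG-labelled dNTPs and RT enzyme in lysis buffer, with or without inhibitor, incubated 1 h at 37 °C. Product captured on streptavidin-coated plate, washed, probed with anti-DIG-peroxidase, then ABTS substrate added; absorbance read at 405 nm.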

| Compound | IC50 |
| --- | --- |
| Cc1nc(N2C(=O)CSC2c2c(F)cccc2Cl)nc(C)c1C (stereo unspecified) | 380 nM |
| Cc1nc(N2C(=O)CSC2c2c(Cl)cccc2Cl)nc(C)c1C (stereo unspecified) | 830 nM |
| CCCCCc1c(C)nc(N2C(=O)CSC2c2c(Cl)cccc2Cl)nc1C (stereo unspecified) | 74400 nM |
| Cc1nc(N2C(=O)CSC2c2c(Cl)cccc2Cl)nc(C)c1CCC#N (stereo unspecified) | 1020 nM |
| CCCCc1c(C)nc(N2C(=O)CSC2c2c(F)cccc2Cl)nc1C (stereo unspecified) | 16000 nM |
| CCCCCc1c(C)nc(N2C(=O)CSC2c2c(F)cccc2Cl)nc1C (stereo unspecified) | 16200 nM |
| C=CCc1c(C)nc(N2C(=O)CSC2c2c(F)cccc2Cl)nc1C (stereo unspecified) | 2920 nM |
| Cc1nc(N2C(=O)CSC2c2c(F)cccc2Cl)nc(C)c1CCC#N (stereo unspecified) | 2010 nM |
| CCc1c(C)nc(N2C(=O)CSC2c2c(F)cccc2Cl)nc1C (stereo unspecified) | 230 nM |
| CCCc1c(C)nc(N2C(=O)CSC2c2c(Cl)cccc2Cl)nc1C (stereo unspecified) | 770 nM |
| CCCCc1c(C)nc(N2C(=O)CSC2c2c(Cl)cccc2Cl)nc1C (stereo unspecified) | 4290 nM |
| Cc1nc(N2C(=O)CSC2c2c(Cl)cccc2Cl)nc(C)c1Br (stereo unspecified) | 9820 nM |
| C=CCc1c(C)nc(N2C(=O)CSC2c2c(Cl)cccc2Cl)nc1C (stereo unspecified) | 1220 nM |
| CCCc1c(C)nc(N2C(=O)CSC2c2c(F)cccc2Cl)nc1C (stereo unspecified) | 850 nM |
| Cc1nc(N2C(=O)CSC2c2c(F)cccc2Cl)nc(C)c1Br (stereo unspecified) | 1520 nM |
| CCc1c(C)nc(N2C(=O)CSC2c2c(Cl)cccc2Cl)nc1C (stereo unspecified) | 260 nM |

Reference: ChEMBL document CHEMBL1137762, “Design, microwave-assisted synthesis and HIV-RT inhibitory activity of 2-(2,6-dihalophenyl)-3-(4,6-dimethyl-5-(un)substituted-pyrimidin-2-yl)thiazolidin-4-ones” (Bioorg Med Chem, 2009)
